From ChEMBL document CHEMBL4396917, “Synthesis and biological evaluation of novel benzylidene-succinimide derivatives as noncytotoxic antiangiogenic inhibitors with anticolorectal cancer activity in vivo” (Eur J Med Chem, 2019)
Active and inactive are the calls of the source. The calls are words filed in the database; no cut-off is given here.

Columns and labels:
[1] = system: HUVEC; assay: Induction of apoptosis in VEGF-stimulated HUVEC assessed as late apoptotic cells at 5 uM after 24 hrs by Annexin V-FITC/propidium iodide staining based flow cytometric analysis (reference value: 11.3%); type: cell-based; conditions: human
Summary of the method: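 HUVECs plated at 5×10^5 per well and treated 24 h with 1, 5, 10 or 20 μM. Detached and adherent cells were pooled, washed in ice-cold PBS and resuspended in fresh medium. 1×10^5 cells were stained with annexin-V-FITC in annexin-V buffer for 20 min in the dark, then PI (50 μg/mL) was added. Read-out by flow cytometry.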

[2] = system: HT-29; assay: Downregulation of HIF1-alpha mRNA expression in human HT-29 cells after 24 hrs by RT-qPCR assay; type: functional, cell-based
Summary of the method: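 HT29 cells treated with 1, 5, 10 or 20 μM for 24 h; total RNA extracted with TRIzol; SYBR Green qPCR, 40 cycles of 5 s at 95°C and 60 s at 60°C in 20-μL reactions.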

[3] = system: HUVEC; assay: Antiinvasive activity in HUVEC assessed as inhibition of VEGF-induced cell invasion at 20 uM after 6 hrs by crystal violet staining based transwell assay relative to control; type: functional; conditions: Homo sapiens
Summary of the method: (§1)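 Transwell: 1×10⁴ HUVECs in serum-free M200 in top chamber with vehicle or compound; bottom chamber M200 with 10% FBS; 6 h at 37°C; cells on membrane underside fixed in 4% paraformaldehyde, stained 0.1% crystal violet, imaged and counted.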

[4] = system: HT-29; assay: Induction of apoptosis in human HT-29 cells assessed as necrotic cells at 5 uM after 24 hrs by Annexin V-FITC/propidium iodide staining based flow cytometric analysis (reference value: 1.3 to 3.9%); type: cell-based; conditions: ht-29, 24 h
[5] = system: HT-29; assay: Induction of apoptosis in human HT-29 cells assessed as late apoptotic cells at 5 uM after 72 hrs by Annexin V-FITC/propidium iodide staining based flow cytometric analysis (reference value: 12.3%); type: cell-based; conditions: ht-29, 72 h
[6] = system: HepG2; assay: Cytotoxicity against human HepG2 cells assessed as reduction in cell growth after 72 hrs by MTT assay; type: cell-based; conditions: HepG2, 72 h
[7] = system: HT-29; assay: Induction of apoptosis in human HT-29 cells assessed as necrotic cells at 10 uM after 24 hrs by Annexin V-FITC/propidium iodide staining based flow cytometric analysis (reference value: 3.9%); type: cell-based; conditions: ht-29, 24 h
[8] = molecular target: Vascular endothelial growth factor receptor 2 (Homo sapiens) (UniProt P35968); assay: Inhibition of VEGFR2 (unknown origin) at 10 uM using myelin basic protein as substrate in presence of [gamma-33P]-ATP by scintillation counting analysis relative to control
Summary of the method: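 Radiometric kinase panel run by a contract lab. Kinase (5–10 mU) in 25 mM Tris pH 7.5, 0.02 mM EGTA, 0.66 mg/mL myelin basic protein, magnesium acetate and [γ-33P]-ATP (about 500 cpm/pmol). Started with Mg-ATP mix, 40 min at room temperature, stopped with 3% phosphoric acid. Spotted on P30 filters, washed in 75 mM phosphoric acid and methanol, scintillation counted. Mean ± SD of three independent experiments.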

[9] = system: HUVEC; assay: Antiinvasive activity in HUVEC assessed as inhibition of VEGF-induced cell invasion after 6 hrs by crystal violet staining based transwell assay; type: functional; conditions: Homo sapiens; summary of the method: as §1
[10] = system: HT-29; assay: Induction of apoptosis in human HT-29 cells assessed as necrotic cells at 5 uM after 48 hrs by Annexin V-FITC/propidium iodide staining based flow cytometric analysis (reference value: 1.3%); type: cell-based; conditions: ht-29, 48 h
[11] = Induction of apoptosis in human HT-29 cells assessed as viable cells at 5 uM after 48 hrs by Annexin V-FITC/propidium iodide staining based flow cytometric analysis (reference value: 81.1%); type: cell-based; conditions: read-out: Activity
[12] = system: HT-29; assay: Antitumor activity against human HT-29 cells xenografted in mouse assessed as reduction in cell proliferation in tumor at 20 to 60 mg/kg, po administered every other day for 3 weeks and measured at 20 days post treatment by Ki-67 staining based assay; type: functional, organism-based
[13] = molecular target: RAC-alpha serine/threonine-protein kinase (Homo sapiens) (UniProt P31749); assay: Inhibition of AKT1 (unknown origin) at 10 uM using myelin basic protein as substrate in presence of [gamma-33P]-ATP by scintillation counting analysis relative to control
Summary of the method: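 Radiometric kinase assay: kinase (5–10 mU) in 25 mM Tris pH 7.5, 0.02 mM EGTA, 0.66 mg/mL myelin basic protein, magnesium acetate and [γ-33P]ATP. The reaction was started with Mg-ATP, run 40 min at room temperature and stopped with 3% phosphoric acid. Samples were spotted on P30 filters, washed with 75 mM phosphoric acid and methanol, then scintillation counted. Tested at 10 μM; mean of three independent experiments.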

[14] = system: HUVEC; assay: Inhibition of Akt/mTOR signalling in VEGF-induced HUVEC assessed as reduction in mTOR phosphorylation at Ser2448 residue at 1 to 20 uM pre-incubated for 1.5 hrs followed by VEGF stimulation and measured after 30 mins by Western blot analysis; type: cell-based; conditions: Homo sapiens
Summary of the method: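 HUVECs were starved overnight, pretreated 1.5 h with 1, 5, 10 or 20 μM, then stimulated with VEGF (50 ng/mL) for 30 min. Lysates were equalized by Bradford assay, about 20 μg protein was resolved on gradient SDS-PAGE and immunoblotted with phospho-specific antibodies. Detection by HRP secondary antibodies and ECL.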

[15] = system: SW480; assay: Cytotoxicity against human SW480 cells assessed as reduction in cell growth after 72 hrs by MTT assay; type: cell-based; conditions: SW480, 72 h
[16] = system: HT-29; assay: Induction of apoptosis in human HT-29 cells assessed as necrotic cells at 20 uM after 24 hrs by Annexin V-FITC/propidium iodide staining based flow cytometric analysis (reference value: 3.9%); type: cell-based; conditions: ht-29, 24 h
[17] = system: HT-29; assay: Downregulation of MMP2 expression in human HT-29 cells after 24 hrs by immunoblot analysis; type: functional, cell-based
[18] = system: HUVEC; assay: Antiinvasive activity in HUVEC assessed as inhibition of VEGF-induced cell invasion at 5 uM after 6 hrs by crystal violet staining based transwell assay relative to control; type: functional; conditions: Homo sapiens; summary of the method: as §1
[19] = system: Chorioallantoic membrane; assay: Antiangiogenic activity in Leghorn chicken fertilized egg chorioallantoic membrane at 10 nM/egg measured after 48 hrs by CAM assay; type: functional, tissue-based; conditions: Gallus gallus
Summary of the method: (§2)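 Fertile Leghorn eggs incubated at 37.8°C, 40% humidity; window opened on day 7; compound, sunitinib or 0.9% NaCl mixed with DMSO applied on filter paper onto CAM; 48 h incubation, methanol fixation, photography; nascent vessels counted.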

[20] = system: HT-29; assay: Induction of apoptosis in human HT-29 cells assessed as late apoptotic cells at 5 uM after 48 hrs by Annexin V-FITC/propidium iodide staining based flow cytometric analysis (reference value: 12.3%); type: cell-based; conditions: ht-29, 48 h
[21] = system: HT-29; assay: Downregulation of HIF1-alpha expression in human HT-29 cells after 24 hrs by immunoblot analysis; type: functional, cell-based
[22] = system: HT-29; assay: Induction of apoptosis in human HT-29 cells assessed as late apoptotic cells at 20 uM after 24 hrs by Annexin V-FITC/propidium iodide staining based flow cytometric analysis (reference value: 13.4%); type: cell-based; conditions: ht-29, 24 h
[23] = system: Chorioallantoic membrane; assay: Antiangiogenic activity in Leghorn chicken fertilized egg chorioallantoic membrane assessed as impaired neovascularization with absence of vascular networks at 10 nM/egg measured after 48 hrs by CAM assay; type: functional, tissue-based; conditions: Gallus gallus; summary of the method: as §2

Sequence of Vascular endothelial growth factor receptor 2 (Homo sapiens) (P35968 whole entry): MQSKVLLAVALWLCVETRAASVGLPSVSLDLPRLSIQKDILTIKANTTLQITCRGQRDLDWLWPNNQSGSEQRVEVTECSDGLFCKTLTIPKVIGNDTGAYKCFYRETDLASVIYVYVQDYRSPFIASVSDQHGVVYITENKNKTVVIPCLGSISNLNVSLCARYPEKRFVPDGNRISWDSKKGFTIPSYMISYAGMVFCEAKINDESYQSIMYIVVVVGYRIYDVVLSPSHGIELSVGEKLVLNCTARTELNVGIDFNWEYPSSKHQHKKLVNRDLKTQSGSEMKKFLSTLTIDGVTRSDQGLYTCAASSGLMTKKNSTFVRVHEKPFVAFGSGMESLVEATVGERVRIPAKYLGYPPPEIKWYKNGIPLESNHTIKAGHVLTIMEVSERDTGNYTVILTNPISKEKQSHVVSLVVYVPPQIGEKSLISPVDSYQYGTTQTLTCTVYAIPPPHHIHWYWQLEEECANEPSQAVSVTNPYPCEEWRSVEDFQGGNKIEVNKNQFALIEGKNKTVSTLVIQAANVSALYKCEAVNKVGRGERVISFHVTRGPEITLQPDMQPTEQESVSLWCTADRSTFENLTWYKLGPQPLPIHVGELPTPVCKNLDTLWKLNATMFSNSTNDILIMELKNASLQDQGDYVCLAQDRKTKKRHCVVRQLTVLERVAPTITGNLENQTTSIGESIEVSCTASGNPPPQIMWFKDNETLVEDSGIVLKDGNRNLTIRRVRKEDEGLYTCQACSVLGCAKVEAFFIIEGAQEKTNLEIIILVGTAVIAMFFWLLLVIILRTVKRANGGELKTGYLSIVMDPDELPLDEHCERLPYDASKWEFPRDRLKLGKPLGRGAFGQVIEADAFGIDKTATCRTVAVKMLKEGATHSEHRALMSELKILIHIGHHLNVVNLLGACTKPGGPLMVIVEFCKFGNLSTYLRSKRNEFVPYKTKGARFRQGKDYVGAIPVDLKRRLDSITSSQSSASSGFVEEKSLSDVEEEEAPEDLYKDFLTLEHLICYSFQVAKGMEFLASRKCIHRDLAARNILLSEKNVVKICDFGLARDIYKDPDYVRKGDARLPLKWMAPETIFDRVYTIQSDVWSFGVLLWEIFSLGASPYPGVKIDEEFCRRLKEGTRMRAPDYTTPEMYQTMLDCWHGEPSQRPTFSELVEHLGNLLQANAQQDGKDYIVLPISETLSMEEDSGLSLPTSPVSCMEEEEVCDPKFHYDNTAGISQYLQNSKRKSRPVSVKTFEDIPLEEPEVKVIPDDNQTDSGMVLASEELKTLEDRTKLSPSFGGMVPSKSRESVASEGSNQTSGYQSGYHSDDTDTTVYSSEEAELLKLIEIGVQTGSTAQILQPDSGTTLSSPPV
Sequence of RAC-alpha serine/threonine-protein kinase (Homo sapiens) (P31749 whole entry): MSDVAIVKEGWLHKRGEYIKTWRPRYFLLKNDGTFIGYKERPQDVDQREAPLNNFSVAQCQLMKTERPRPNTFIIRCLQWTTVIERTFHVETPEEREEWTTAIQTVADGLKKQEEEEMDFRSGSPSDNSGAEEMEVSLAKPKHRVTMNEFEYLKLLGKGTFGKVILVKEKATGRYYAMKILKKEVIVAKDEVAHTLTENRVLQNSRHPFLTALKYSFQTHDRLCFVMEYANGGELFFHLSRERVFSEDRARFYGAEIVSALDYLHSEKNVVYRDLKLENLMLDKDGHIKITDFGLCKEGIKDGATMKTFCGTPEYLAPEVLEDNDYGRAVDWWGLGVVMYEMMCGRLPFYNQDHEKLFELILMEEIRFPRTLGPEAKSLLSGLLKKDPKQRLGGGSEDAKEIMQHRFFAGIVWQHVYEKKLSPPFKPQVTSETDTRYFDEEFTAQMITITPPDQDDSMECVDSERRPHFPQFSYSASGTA

For `COc1ccc(NC(=O)c2cccc(/C=C3\CC(=O)N(c4ccc(C)cc4)C3=O)c2)cc1`, the Activity [1] was 9.7%, the inhibition [2] was “Dose-dependent effect” and the inhibition at 20 µM [3] was 70%. The Activity [4] was 0.8 to 4.7%, the Activity [5] was 12.5% and the IC50 [6] was over 100 µM. For the same molecule, the Activity [7] was 2.3%, the inhibition [8] was 95.4% and the inhibition [9] was “Dose-dependent effect”. The Activity [10] was 1.1%, the viability at 48 h, 5 µM [11] was 76.1% and the inhibition [12] was “Active”. The inhibition [13] was 50 to 70%, the inhibition [14] was “Active” and the IC50 [15] was 93 µM. For the same molecule, the Activity [16] was 2.3%, the inhibition [17] was “Dose-dependent effect” and the inhibition at 5 µM [18] was 40%. The Activity [19] was “Active”, the Activity [20] was 13.1% and the inhibition [21] was “Dose-dependent effect”. The Activity [22] was 17.1% and the Activity [23] was “Active”.
